This note sets out measurements from ChEMBL document CHEMBL1131742, “Design of scytalone dehydratase inhibitors as rice blast fungicides: derivatives of norephedrine” (Bioorg Med Chem Lett, 1999).

pKi: −log10 of the molar value. Converted amounts (≈) assume the structure as drawn.

The test system of one experiment is rice. Kind of experiment: Concentration that affords 90% control of blast disease on rice plants in greenhouse assay. The experiment is classed as functional. In short, it runs like this: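 Foliar greenhouse test on rice plants against blast disease; compounds applied over a range of concentrations, and the concentration giving 90% disease control was derived from the dose-response data.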

The next experiment concerns the target T1, Scytalone dehydratase (Magnaporthe oryzae (strain 70-15 / FGSC 8958) (Rice blast fungus)(Pyricularia oryzae), UniProt P56221).
T1 sequence (P56221 whole entry): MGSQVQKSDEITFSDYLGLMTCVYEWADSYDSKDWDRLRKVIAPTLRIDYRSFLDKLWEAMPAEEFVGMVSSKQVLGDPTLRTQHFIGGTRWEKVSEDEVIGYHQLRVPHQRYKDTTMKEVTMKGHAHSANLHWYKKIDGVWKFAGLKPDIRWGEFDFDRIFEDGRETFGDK
Also on record: species or system Pyricularia grisea.

The molecule `CCC(C#N)C(=O)N[C@H](C)[C@@H](Oc1cc(F)ccc1C#N)c1ccccc1` (stereo partly drawn) returned an ED90 in the experiment on rice of 50 µg/mL (≈ 137 µM). Also, the pKi on Scytalone dehydratase is 10.68.

The molecule `CCC(C#N)C(=O)N[C@H](C)[C@@H](Oc1cc(F)ccc1F)c1ccccc1` (stereo partly drawn) yielded an ED90 in the experiment on rice of 2 µg/mL (≈ 5.58 µM). The pKi on Scytalone dehydratase was 10.70.

In the experiment on rice, `C[C@H](COc1cc(F)ccc1F)NC(=O)C(C#N)C1CC1` (stereo partly drawn) gave an ED90 of 50 µg/mL (≈ 170 µM). The negative-log Ki (pKi) at Scytalone dehydratase was 8.96.

`C[C@@H](NC(=O)C(C#N)C1CC1)[C@@H](Oc1cc(F)ccc1F)c1ccccc1` (stereo partly drawn) came in with an ED90 with rice of 2 µg/mL (≈ 5.4 µM). This molecule gave a negative logarithm of the Ki (pKi) on Scytalone dehydratase of 10.85.

In the case of `CC(C)C(C#N)C(=O)N[C@H](C)COc1cc(F)ccc1F` (stereo partly drawn), the ED90 in the experiment with rice was determined as 10 µg/mL (≈ 33.7 µM). Also, on Scytalone dehydratase, the pKi is 9.57.

For the molecule `CCC(C#N)C(=O)N[C@H](C)COc1cc(F)ccc1F` (stereo partly drawn), the ED90 in the experiment on rice is over 200 µg/mL. The negative logarithm of the Ki (pKi) on Scytalone dehydratase is 8.26.

Take `CC(C)C(C#N)C(=O)N[C@H](C)[C@@H](Oc1ccccc1C#N)c1ccccc1` (stereo partly drawn): the ED90 in the experiment with rice was 25 µg/mL (≈ 69.2 µM). Also, the pKi on Scytalone dehydratase was 10.42.

At Scytalone dehydratase, `C[C@H](COc1cc(F)ccc1F)NC(=O)[C@H](C#N)C(C)(C)C` had a pKi of 10.70.

Take `CCC(C#N)C(=O)N[C@H](C)[C@@H](Oc1ccccc1C#N)c1ccccc1` (stereo partly drawn): the ED90 in the experiment on rice is 10 µg/mL (≈ 28.8 µM). Further, at Scytalone dehydratase, the negative logarithm of the Ki (pKi) was 10.15.

`CC(C)C(C#N)C(=O)N[C@H](C)[C@@H](Oc1cc(F)ccc1C#N)c1ccccc1` (stereo partly drawn) registered an ED90 with rice of 25 µg/mL (≈ 65.9 µM). At Scytalone dehydratase, this molecule gave a pKi of 10.47.

Molecule `CCC(C#N)C(=O)N[C@H](C)[C@@H](Oc1cc(Cl)ccc1C#N)c1ccccc1` (stereo partly drawn) came in with an ED90 in the experiment with rice of 10 µg/mL (≈ 26.2 µM). For the same molecule, the pKi at Scytalone dehydratase was 10.51.

On to `C[C@@H](NC(=O)C(C#N)C(C)(C)C)[C@@H](Oc1ccccc1C#N)c1ccccc1` (stereo partly drawn), for which the ED90 with rice was 200 µg/mL (≈ 533 µM). This molecule also showed a pKi on Scytalone dehydratase of 9.85.

`CC(C)C(C#N)C(=O)N[C@H](C)[C@@H](Oc1cc(F)ccc1F)c1ccccc1` (stereo partly drawn): in the experiment on rice, the ED90 came to 100 µg/mL (≈ 269 µM). On Scytalone dehydratase, the pKi was 10.12.

For the molecule `C[C@H](COc1cc(F)ccc1F)NC(=O)C(C#N)C(C)(C)C` (stereo partly drawn), the ED90 with rice was 6 µg/mL (≈ 19.3 µM).

Turning to `CCC(C#N)C(=O)N[C@H](C)[C@@H](Oc1cc(Br)ccc1C#N)c1ccccc1` (stereo partly drawn), the ED90 in the experiment on rice amounted to 50 µg/mL (≈ 117 µM). The molecule also gave a negative-log Ki (pKi) on Scytalone dehydratase of 10.47.
